An excerpt weighted towards active compounds, which were near 1.3% of everything screened.
MDM2 E3 inh = blocks human Mdm2 ubiquitin ligase activity. Q00987. cell-based MDM2 ubiquitination luciferase reporter, 2 h; 0 = plate control, 100 = twice control, blank-subtracted. signal enhancement, % at 5 µM. actives 0.11% (n = 210,000);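 active = signal enhancement of 30% or more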;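 note: luminescence tracks abundance of the self-degrading MDM2-luciferase fusion protein; higher signal means inhibition of MDM2 E3 ligase activity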
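Test system: mammalian cells stably expressing self-ubiquitinating, self-degrading MDM2 E3–luciferase fusion; Amount: 2000 cells in each well; Medium: DMEM; Schedule: 4 h settle plus 2 h compound, 37 °C; Technique: SteadyLite luciferase luminescence after 15 min room-temperature reagent incubation; Benchmarks: plate control and blank wells.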
Wee1 degr inh = human Wee1 degradation inhibition, primary screen. P30291. HeLa Luc-Wee1K328M stability, luciferase luminescence; 100% = proteasome inhibitor MG132 effect. reporter increase, % at 5 µM. actives 1.2% (n = 220,000). AID 1321;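 active = activation above the mean of all tested compounds plus 3 SD, set per screening run, cut at about 8.8% in these data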;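 note: cells exposed to compound for 20 h before luminescence read; 0% = DMSO alone and 100% = MG132 at 30 µM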
Target sequence (P30291 whole entry K328M): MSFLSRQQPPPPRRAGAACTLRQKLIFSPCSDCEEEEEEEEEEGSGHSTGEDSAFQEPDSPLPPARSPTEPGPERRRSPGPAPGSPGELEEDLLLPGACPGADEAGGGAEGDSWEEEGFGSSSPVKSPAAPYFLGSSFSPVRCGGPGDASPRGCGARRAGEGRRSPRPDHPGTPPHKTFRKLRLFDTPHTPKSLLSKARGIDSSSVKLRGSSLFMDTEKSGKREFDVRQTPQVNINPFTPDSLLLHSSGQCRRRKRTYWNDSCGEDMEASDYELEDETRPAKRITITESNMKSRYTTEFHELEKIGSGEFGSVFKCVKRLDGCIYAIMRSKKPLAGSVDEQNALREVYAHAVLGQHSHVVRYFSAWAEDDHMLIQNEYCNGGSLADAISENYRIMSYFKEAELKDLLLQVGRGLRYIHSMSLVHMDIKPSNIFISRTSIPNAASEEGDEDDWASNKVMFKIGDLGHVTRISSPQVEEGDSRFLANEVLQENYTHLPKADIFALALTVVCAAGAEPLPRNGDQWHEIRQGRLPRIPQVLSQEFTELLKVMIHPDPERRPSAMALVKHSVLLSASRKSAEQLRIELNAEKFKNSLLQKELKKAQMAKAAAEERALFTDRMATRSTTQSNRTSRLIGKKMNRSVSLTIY
Hsp70 act = switches on Hsp70 transcription; activation, % at 10 µM; HeLa Hsp70 promoter luciferase reporter, luminescence; scaled: vehicle 0, proteasome-inhibitor control 100%; actives 0.04% (n = 200,000);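 active = activation above the mean across all tested compounds plus 3 SD, cutoff set per campaign, cut at about 5.5% in these data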;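 note: 100% = MG132 at 30 µM as the positive control and 0% = DMSO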
Pf gamet viab = P. falciparum stage V gametocyte viability inhibition | P. falciparum stage V gametocytes, ATP luminescence, 24 h | inhibition, % at 10.9 µM | actives 0.065% (n = 150,000) | AID 743093;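 active = inhibition above the mean plus 3 SD of compounds within the control limits, set per campaign, cut at about 38% in these data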;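 note: 0% = DMSO wells and 100% = medium only without gametocytes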
* marks the source's active call; other numbers are inactive results; / = no result given.

SMILES	MDM2 E3 inh	Wee1 degr inh	Hsp70 act	Pf gamet viab
CCOC(=O)C/C(C)=N/NC(=O)C1CC1(c1ccccc1)c1ccccc1 (centres undefined)	-11.1	-1.3	-0.3	-5.2
COc1ccc(CC(=O)N2CCc3ccccc32)cc1	-10.6	1.2	0.5	0.9
Nc1nccc(-c2cc(-c3ccc(Cl)cc3Cl)no2)n1	-40.3	10.1*	/	4.2
CC(=O)NC1C(Oc2cccc(C)c2)OC2COC(c3ccco3)OC2C1O (centres undefined)	-7.9	-2.7	-0.1	-4.8
CC1(C)CC(=O)C(N=Nc2ccc(C(F)(F)F)cc2[N+](=O)[O-])=C(O)C1	-7.8	1.1	/	19.2
O=C(Nc1ccon1)c1cccc(S(=O)(=O)N2CCCCCC2)c1	3.3	-1.9	-0.2	-19.3
N#C/C(=C\c1cccc(O)c1)C(=O)Nc1ccc2c(c1)OCCO2	4.8	-2.2	/	8.8
CCOC(=O)CSc1nc2cc3c(cc2cc1C#N)OCO3	-11.9	-1.9	0.0	/
O=C(CSc1nnc(NC(=O)Cc2ccccc2)s1)NCc1ccco1	-12.4	3.5	-0.1	-8.4
CCC(C)NC(=O)c1cc2cc3ccc(OC)cc3nc2s1 (centres undefined)	-2.0	9.0*	-0.4	-64.5
Cc1nc(NC(=O)CN2CCCCC2)sc1C(=O)N(C)C	/	/	/	4.7
N#Cc1ccc(NC(=O)COC(=O)CCc2nc3ccccc3c(=O)[nH]2)cc1	-8.2	9.7*	/	12.2
O=C1CC(CCC(=O)NC2CC2)c2ccccc2N1 (centres undefined)	3.9	9.0*	0.1	-3.4
O=C(Nc1ccccc1C(=O)NCc1cccnc1)c1ccc(Cl)cc1Cl	4.2	-0.9	-0.4	/
CN1CCN(C(=O)CCC(=O)O)CC1	-6.9	2.1	/	-9.3
Brc1ccsc1/C=N/Nc1ccccc1	/	/	/	-12.1
Cc1ccc(-n2c(C)cc(C=C3C(=O)CC(C)(C)CC3=O)c2C)cc1	57.4*	-3.1	0.6	13.6
COC(Cn1cc(C)c(=O)[nH]c1=O)OC	42.1*	4.1	0.0	-5.8
O=C(Nc1ccccc1[N+](=O)[O-])c1cccnc1Cl	6.0	-3.4	-0.4	16.1
CCOC(=O)c1ccc(N2CCOCC2)c(NC(=O)c2c(-c3ccccc3)noc2C)c1	-7.1	10.5*	/	18.4
CCSc1ncc(/C=N/Nc2ccc([N+](=O)[O-])cc2)n1C	-4.0	9.6*	0.0	16.6
COc1ccccc1OC1OC2COC(c3ccco3)OC2C(O)C1NC(C)=O (centres undefined)	-8.7	9.1*	0.0	0.3
C(=C\c1ccco1)/C=N/n1cnnc1	-17.4	9.7*	-0.3	/
CC1=NN(c2ccccc2)C(=O)/C1=C/C=C/C=C/N(C)C	-7.0	-1.2	-0.1	-11.4
COc1ccccc1OCCOCCOc1ccccc1Cl	-11.2	3.4	-0.2	50.8*
SMILES	MDM2 E3 inh	Wee1 degr inh	Hsp70 act	Pf gamet viab
COc1ccc(C(=O)Nc2sc(C(=O)N(C)C)c(C)c2C#N)cc1[N+](=O)[O-]	-17.8	-0.7	-0.4	-1.1
C=C1CC2C=C(NC(C)=O)CC(C1)C2 (centres undefined)	-1.3	9.6*	0.0	/
COc1ccc(C2=NN(C(=O)CN3CCCC3)C(c3ccc(OC)cc3)C2)cc1 (centres undefined)	-17.5	2.5	/	-3.9
CC1C/C(=N/Nc2nc3ccccc3[nH]2)CC(C)(C)C1 (centres undefined)	-4.1	10.4*	1.2	/
Cc1ccc(/C=C/C(=O)c2cc(Br)ccc2OC(=O)c2ccco2)cc1	-3.4	0.4	-0.1	/
FC(F)(F)c1nc(N2CCCC2)ncc1-c1nnnn1-c1ccc(Cl)cc1	-11.3	-0.9	-0.2	/
CCOC(=O)CN1C(=O)C(CC)Oc2ccccc21 (centres undefined)	-18.3	16.6*	0.6	/
COc1ccc(/C=C/C(=O)Nc2cc(=O)n(C)c(=O)n2C)cc1	-13.1	9.7*	-0.3	-0.9
Cc1ccc(-n2c(C)cc(C(=O)OCC(=O)N(CC(C)C)C3CCS(=O)(=O)C3)c2C)cc1 (centres undefined)	-15.9	15.9*	0.7	/
Cc1nc2ccccc2c2c1C(=O)N(c1cccc(C(=O)O)c1)C2=O	-24.1	-3.0	-0.2	/
C[C@@H]1NC(=O)[C@H](CCC(=O)O)NC(=O)c2cc([N+](=O)[O-])cc(F)c2NCCC[C@@H](C(N)=O)NC1=O	/	-2.5	0.6	-1.2
Cc1c(C(=O)N(C)C)sc(NC(=O)c2cccc([N+](=O)[O-])c2)c1C#N	-4.6	10.2*	-0.4	/
